Source: PubChem BioAssay (Sanford-Burnham Center for Chemical Genomics)
This is a sample that favours compounds with a hit; in the whole collection about 3.3% have one here.
SENP7 inh: SENP7 protease inhibitors, primary screen, biochemical, luminescence, uHTS | Sentrin-specific protease 7 (Homo sapiens), Q9BQF6 | recombinant SENP7, Z-RLRGG-aminoluciferin luminescence, 40 min | inhibition, % at 5 µM | hit rate 1.5% among 330,000;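 active = inhibition above about 50% at the single test dose, limit read from the data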;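 also: plate controls were DMSO with enzyme for no effect and no enzyme buffer wells for full effect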
SENP1 inh: human SENP1 catalytic domain inhibitors, primary screen, biochemical, FRET, uHTS; Sentrin-specific protease 1 (Homo sapiens), Q9P0U3; recombinant SENP1 catalytic domain, CyPet-SUMO1-YPet FRET cleavage; inhibition, % at 10 µM; hit rate 0.21% among 360,000;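 active = inhibition at least 30% at 10 µM, raw YFP signal under a set limit, fluorescence ratio 0.5 to 1.5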;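 also: 0% = enzyme with DMSO and 100% = no enzyme wells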
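material = recombinant human SENP1 catalytic domain, His6-tagged | quantity = 20 pM enzyme | reagent = 25 nM SUMO1 FRET substrate | compound dosing = 10 µM single point, 0.5% DMSO | timing = 50 min enzyme reaction, room temperature, light-protected | detection = FRET, CFP and YFP emission | control set = no-enzyme low, enzyme-DMSO high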
CendR NRP1 mod: modulators of CendR peptide binding to NRP-1, primary screen, biochemical, fluorescence polarization, uHTS; Neuropilin-1 (Homo sapiens), O14786; FAM-RPARPAR peptide binding to NRP-1; inhibition, % at 25 µM; hit rate 0.85% among 360,000;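 active = inhibition or corrected inhibition above about 18%, plus a signal ratio from 0.5 to 1.5, limit read from the data, passing the limit was not always enough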
SENP8 block-1: SENP8 protease inhibitors, primary screen, biochemical, luminescence; purified SENP8, Z-RLRGG-aminoluciferin cleavage; inhibition, % at 10 µM; hit rate 1.2% among 330,000; in the data active = inhibition above about 50%
Target sequence (Q96LD8 whole entry, looked up): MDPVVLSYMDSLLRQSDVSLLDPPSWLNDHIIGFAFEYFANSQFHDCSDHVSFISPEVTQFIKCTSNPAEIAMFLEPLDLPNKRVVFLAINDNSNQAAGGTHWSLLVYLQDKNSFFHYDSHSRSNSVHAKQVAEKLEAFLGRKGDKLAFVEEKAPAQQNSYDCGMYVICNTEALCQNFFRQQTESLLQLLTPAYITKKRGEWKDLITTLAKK
SENP6 inh: SENP6 protease inhibitors, primary screen, biochemical, luminescence, uHTS; Sentrin-specific protease 6 (Homo sapiens), Q9GZR1; Recombinant SENP6 catalytic domain, aminoluciferin luminescence; inhibition, % at 10 µM; hit rate 1.8% among 330,000;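 active = inhibition above about 50% at the single tested dose, limit read from the data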;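 also: plate controls were DMSO wells with enzyme for no effect and DMSO wells lacking enzyme for full effect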
Target sequence (Q9GZR1 628-1112 limits assumed): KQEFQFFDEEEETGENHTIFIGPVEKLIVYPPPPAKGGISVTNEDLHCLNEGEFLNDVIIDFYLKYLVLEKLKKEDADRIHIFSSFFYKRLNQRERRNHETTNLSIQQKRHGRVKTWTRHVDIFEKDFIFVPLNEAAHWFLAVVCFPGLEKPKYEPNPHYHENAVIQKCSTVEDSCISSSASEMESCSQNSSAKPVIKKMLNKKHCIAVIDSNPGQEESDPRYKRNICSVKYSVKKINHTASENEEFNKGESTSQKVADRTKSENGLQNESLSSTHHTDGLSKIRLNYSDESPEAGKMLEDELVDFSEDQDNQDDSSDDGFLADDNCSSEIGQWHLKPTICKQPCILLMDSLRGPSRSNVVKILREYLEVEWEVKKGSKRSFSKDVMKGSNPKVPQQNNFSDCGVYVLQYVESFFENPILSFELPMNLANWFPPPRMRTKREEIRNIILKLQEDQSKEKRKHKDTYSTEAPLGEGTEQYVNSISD
SENP8 block-2: human SENP8 protease inhibitors, primary screen, biochemical, fluorescence, Nedd8 protein substrate, uHTS | recombinant SENP8 | inhibition, % at 20 µM | hit rate 0.64% among 360,000; in the data active = inhibition mostly above about 40%, no sharp cut-off; inactive = mostly below about 27%
* = called active by the depositor; i = inactive; · = no result shown.

SMILES | SENP7 inh | SENP1 inh | CendR NRP1 mod | SENP8 block-1 | SENP6 inh | SENP8 block-2
Cc1ccc(NC(=O)Nc2ccccc2C(N)=O)cc1 | 95.8* | -0.8 | 7.1 | 88.6* | 95.1* | -41.4
COc1ccc(C(=O)N2CCC(C)(C(=O)O)C2)cc1OC (stereo unspecified) | · | 2.1 | -5.1 | · | · | -0.3
CCN(CC)c1ccc(/C=N/NC(=O)c2ccc(Br)o2)cc1 | 49.3 | -39.2 | -11.6 | 34.3 | 70.0* | -292.4
COc1cccc(C(C)(O)c2nc(-c3ccc(S(C)(=O)=O)cc3)cs2)c1 (stereo unspecified) | · | 0.7 | -5.6 | · | · | 9.5
CC(C)(CC1(C)NC(=O)NC1=O)OCc1ccccc1 (stereo unspecified) | · | 1.6 | 22.1 | · | · | 3.2
Cn1c(CNc2ccccc2)nc2ccccc21 | -1.6 | -2.9 | -8.2 | -16.5 | 17.7 | -4.0
NC(=O)C1CCCN(C(=O)c2ccc3nc(Cc4cccc(Cl)c4)oc3c2)C1 (stereo unspecified) | -4.5 | -0.6 | 27.1* | -0.2 | 3.6 | 9.6
Oc1c(C=NCc2ccccc2)sc2ccccc12 | -5.3 | -159.7 | -2.4 | -5.9 | 6.5 | -28.9
COc1ccc(CNC(=O)C(C)OC(=O)c2cccc(N(C)C)c2)cc1 (stereo unspecified) | 3.0 | -2.0 | -2.0 | 5.7 | 4.7 | -355.0
CSc1ccc(NC(=O)C2(C)CCN2C(=O)c2ccccc2CCc2ccccc2)cc1 (stereo unspecified) | · | 2.2 | 41.5* | · | · | 5.4
CCOC(=O)N1CCN(C(=O)C(CC(C)C)NS(=O)(=O)c2ccc(C)cc2)CC1 (stereo unspecified) | 1.0 | 1.4 | 22.1* | 3.7 | -13.6 | 8.9
COC/C=C/C1=CC2=CC(=O)C(C)(OC(=O)c3cnc4ccccc4n3)C(=O)C2=CN1Cc1ccc(OC)cc1 (stereo unspecified) | 5.7 | -25.5 | 37.0* | 3.0 | 16.0 | 36.7
CC1(C(=O)NCc2ccccc2)CSCC(=O)N1CC(F)(F)F (stereo unspecified) | · | -0.1 | 11.4 | · | · | 8.6
Cc1[nH][nH]c(=O)c1C(c1ccc(-c2ccc(C(=O)O)cc2)o1)c1c(C)[nH][nH]c1=O | · | -5.0 | -18.1 | · | · | 5.2
COc1ccc(NC(=S)N(CCN2CCOCC2)Cc2ccccc2F)cc1 | 5.7 | -0.5 | 24.1* | -2.4 | 11.3 | 8.2
CC(=O)NN1C(=O)/C(=C/c2ccc(Br)o2)SC1=S | -5.9 | 42.8* | -103.9 | -5.5 | -1.3 | 44.4*
Cc1ccsc1/C=c1\sc2ncnn2c1=O | 6.8 | 4.8 | -8.8 | 5.8 | 14.4 | 17.2
CCN(c1ccccc1)S(=O)(=O)c1ccc(C(=O)N2CCN(c3ccccc3F)CC2)cc1 | · | 0.7 | -1.2 | · | · | 9.8
O=C(O)c1cc2ncc(CCO)cn2n1 | -5.9 | 3.0 | 23.7* | -1.7 | -7.8 | -7.7
CCc1ccccc1Oc1nc(NC(C)C)nc2ccsc12 | · | -1.4 | 1.3 | · | · | -178.5
Cc1cc(C)cc(NC(=O)c2ccc(CSc3nnnn3C)cc2)c1 | 9.0 | 0.6 | 28.3* | -2.1 | 17.6 | 28.2
Cc1nn(-c2ccc(Cl)c(Cl)c2)c(=O)c2ccccc12 | 4.6 | -2.0 | 38.1* | -1.4 | 15.0 | -53.2
CC(=O)Oc1cc(O)c2c(=O)c(OC(C)=O)c(-c3ccc(OC(C)=O)c(OC(C)=O)c3)oc2c1 | -1.7 | 50.8* | -39.3 | 8.2 | 3.2 | 40.2*
CCN(CC)c1ccc(NC(=O)Nc2ccc(C(C)=O)cc2)cc1 | -1.8 | 2.3 | -7.8 | -2.9 | 29.8 | 10.1
N#Cc1c(-c2ccccc2)[nH]c(=O)[nH]c1=O | 3.5 | 1.3 | 27.4* | -1.6 | -19.5 | -11.6
SMILES | SENP7 inh | SENP1 inh | CendR NRP1 mod | SENP8 block-1 | SENP6 inh | SENP8 block-2
NC(=S)N=Nc1c(O)n(C2OC(=O)c3ccccc32)c2ccccc12 (stereo unspecified) | -0.5 | 3.0 | -1.3 | -1.9 | -6.5 | 49.3*
CC(Sc1nc(=O)cc(N)n1CCc1ccccc1)C(=O)NCc1ccccc1 (stereo unspecified) | -1.2 | -2.2 | -5.9 | -4.4 | 3.3 | 0.9
C/C(=N/NC(=O)c1cc(-c2ccc(Br)s2)[nH]n1)c1ccco1 | -3.1 | -6.2 | 36.3* | -14.7 | -4.0 | -16.0
COc1ccc(S(=O)(=O)N2C[C@H]3CON(C)[C@H]3C[C@H]2c2ccc(-c3cc4ccccc4o3)cc2)cc1 | · | -0.1 | -15.8 | · | · | -131.6
Cc1cccc(-c2noc(-c3ccc(Cl)cc3[N+](=O)[O-])n2)c1 | 38.9 | 0.7 | -0.1 | 7.4 | 39.3 | 19.2
O=C(CSc1nnc(-c2ccc(O)cc2)n1Cc1ccco1)c1cccs1 | -2.3 | 2.4 | -9.1 | -18.5 | -4.9 | 15.9
O=C(c1c(F)cccc1Cl)N(Cc1ccco1)C1CCS(=O)(=O)C1 (stereo unspecified) | · | -0.5 | -14.9 | · | · | 14.9
O=C(Nc1ccc(N2CCCCCC2)cc1)c1ccccc1Cl | -1.9 | -1.6 | -11.5 | 23.5 | 21.4 | 14.3
O=C(N/N=C\c1ccc(F)cc1)c1ccc(F)cc1 | 4.0 | -0.5 | 7.1 | -5.7 | -12.1 | -3.6
O=C(O)c1ccc(-c2nc(-c3ccccc3)cs2)cc1 | 89.1* | 2.8 | -6.0 | 92.0* | 97.1* | -86.7
O=C(Nc1ccc(NC(=O)c2cccs2)cc1)c1ccc2c(c1)OCCO2 | -1.9 | 1.3 | 1.9 | 1.7 | -18.4 | 13.8
CCOc1ccc(N2C(=O)CC(N3CCN(c4ccc(Cl)cc4)CC3)C2=O)cc1 (stereo unspecified) | -13.1 | -1.2 | 21.9* | -10.0 | -14.6 | 8.8
COc1ccc(C(=O)C(=NNc2ccccc2)c2ccc(OC)cc2)cc1 | · | 0.2 | 9.6 | · | · | 11.3
Cc1cc(/C=N/NC(=O)c2ccoc2C)cc(C)c1O | · | 4.7 | -0.3 | · | · | -42.3
CCCCNC(=O)[C@@H]1CCCN1S(=O)(=O)c1cccc2cccnc12 | 3.2 | 3.0 | 33.0* | -13.0 | -20.4 | 17.0
Cc1noc(NS(=O)(=O)c2ccc(NC(=O)C(Cl)(Cl)Cl)cc2)c1C | 4.6 | 2.3 | 7.2 | -9.4 | -7.0 | 10.9
